Results taken from ChEMBL document CHEMBL1275417, “Biological activities of novel gyrase inhibitors of the aminocoumarin class” (Antimicrob Agents Chemother, 2008).
In brackets after ≈: the same amount, converted by molar mass. Activity calls are given as the source filed them. No cut-off for these calls is given here.

Key:
[1] = molecular target: DNA gyrase (Escherichia coli); experiment: Inhibition of Escherichia coli JM109 DNA gyrase assessed as DNA triple helix formation by supercoiling assay
[2] = molecular target: DNA gyrase subunit B (Escherichia coli, UniProt P0AES6); experiment: Inhibition of Escherichia coli JM109 DNA gyrase subunit B assessed as ATP hydrolysis by ATPase assay
[3] = system: Streptococcus pneumoniae; experiment: Antibacterial activity against Streptococcus pneumoniae TUPELO by broth microdilution method; assay type: functional
[4] = molecular target: T1, Cell division inhibitor SulA (Escherichia coli K-12) (UniProt P0AFZ5); experiment: Inhibition of Escherichia coli K-12 DNA sulA expressed in Escherichia coli DC2 assessed as compound concentration required for => 4-fold induction of luxCDABE operon by reported gene assay
T1 sequence (whole entry): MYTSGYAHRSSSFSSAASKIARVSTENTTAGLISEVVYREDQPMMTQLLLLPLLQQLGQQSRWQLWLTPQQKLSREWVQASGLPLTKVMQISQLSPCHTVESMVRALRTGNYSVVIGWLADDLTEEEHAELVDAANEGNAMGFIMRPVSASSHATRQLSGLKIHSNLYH
Procedure, shortened: (§1)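 E. coli DC2 carrying a gyrA or sulA promoter–luxCDABE (Photorhabdus) fusion plasmid. Grown overnight at 37°C in LB with 2 μg/ml tetracycline, then diluted 1:100 in LB without tetracycline and precultured 1.5 h at 37°C. Compounds were added from DMSO stocks to 1% final DMSO and incubated 5 h at 37°C. Bioluminescence was divided by A595, and induction factor is the treated/untreated ratio. The value is the lowest test concentration giving ≥4-fold induction.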

[5] = system: Escherichia coli; experiment: Antibacterial activity against Escherichia coli DC2 by broth microdilution method; assay type: functional
[6] = system: Staphylococcus aureus; experiment: Antibacterial activity against Staphylococcus aureus ATCC 43300 by broth microdilution method; assay type: functional
[7] = system: Pseudomonas aeruginosa; experiment: Antibacterial activity against Pseudomonas aeruginosa K799/WT by broth microdilution method; assay type: functional
[8] = system: Escherichia coli; experiment: Antibacterial activity against Escherichia coli ATCC 25922 by broth microdilution method; assay type: functional
[9] = system: Pseudomonas aeruginosa; experiment: Antibacterial activity against Pseudomonas aeruginosa K799/61 by broth microdilution method; assay type: functional
[10] = system: Klebsiella pneumoniae; experiment: Antibacterial activity against Klebsiella pneumoniae ATCC 27736 by broth microdilution method; assay type: functional
[11] = system: Pseudomonas aeruginosa; experiment: Antibacterial activity against Pseudomonas aeruginosa ATCC 27853 by broth microdilution method; assay type: functional
[12] = system: Streptococcus pneumoniae; experiment: Antibacterial activity against Streptococcus pneumoniae SL336-T by broth microdilution method; assay type: functional
[13] = system: Staphylococcus aureus; experiment: Antibacterial activity against Staphylococcus aureus 80CR5 by broth microdilution method; assay type: functional
[14] = system: Streptococcus pneumoniae; experiment: Antibacterial activity against Streptococcus pneumoniae ATCC 49619 by broth microdilution method; assay type: functional
[15] = system: Staphylococcus aureus; experiment: Antibacterial activity against Staphylococcus aureus ATCC 29213 by broth microdilution method; assay type: functional
[16] = system: Escherichia coli; experiment: Antibacterial activity against Escherichia coli UB1005 by broth microdilution method; assay type: functional
[17] = system: Enterococcus faecium; experiment: Antibacterial activity against Enterococcus faecium ATCC 19434 by broth microdilution method; assay type: functional
[18] = molecular target: DNA gyrase subunit A (Escherichia coli K-12) (UniProt P0AES4); experiment: Inhibition of Escherichia coli K-12 DNA gyrase A expressed in Escherichia coli DC2 assessed as compound concentration required for => 4-fold induction of luxCDABE operon by reported gene assay
Procedure, shortened: as §1

[19] = system: Enterococcus faecalis; experiment: Antibacterial activity against Enterococcus faecalis ATCC 29212 by broth microdilution method; assay type: functional

Sequence of DNA gyrase subunit A (Escherichia coli K-12) (P0AES4 whole entry): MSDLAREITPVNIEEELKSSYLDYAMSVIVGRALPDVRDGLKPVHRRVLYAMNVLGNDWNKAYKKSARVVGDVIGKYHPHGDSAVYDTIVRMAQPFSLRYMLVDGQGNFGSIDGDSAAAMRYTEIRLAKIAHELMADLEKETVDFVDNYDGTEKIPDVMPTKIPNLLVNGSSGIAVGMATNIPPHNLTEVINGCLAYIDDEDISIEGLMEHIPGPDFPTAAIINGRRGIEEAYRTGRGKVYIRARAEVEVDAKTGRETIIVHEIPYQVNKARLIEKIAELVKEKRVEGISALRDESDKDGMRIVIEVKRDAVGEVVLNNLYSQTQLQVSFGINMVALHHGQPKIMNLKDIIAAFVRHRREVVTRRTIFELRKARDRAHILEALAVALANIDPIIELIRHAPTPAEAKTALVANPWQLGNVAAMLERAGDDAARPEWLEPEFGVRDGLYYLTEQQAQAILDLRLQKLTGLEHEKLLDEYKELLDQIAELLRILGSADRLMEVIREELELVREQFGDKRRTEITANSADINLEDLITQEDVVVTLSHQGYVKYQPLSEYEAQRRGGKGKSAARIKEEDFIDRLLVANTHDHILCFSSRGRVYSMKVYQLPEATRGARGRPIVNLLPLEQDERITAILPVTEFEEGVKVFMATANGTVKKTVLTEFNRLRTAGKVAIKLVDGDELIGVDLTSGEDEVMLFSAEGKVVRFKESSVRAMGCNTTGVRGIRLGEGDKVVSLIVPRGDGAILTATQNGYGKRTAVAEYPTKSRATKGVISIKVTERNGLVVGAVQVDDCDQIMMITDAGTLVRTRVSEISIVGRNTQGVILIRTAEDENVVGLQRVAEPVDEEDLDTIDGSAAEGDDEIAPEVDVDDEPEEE

Row | SMILES | IC50 [1] | IC50 [2] | Activity [4] | Activity [18] | also measured
1 | CO[C@@H]1[C@@H](OC(=O)c2ccc(C)[nH]2)[C@@H](O)[C@H](Oc2ccc3c(O)c(NC(=O)c4ccc(N)c(C)c4)c(=O)oc3c2C)OC1(C)C | 44 nM | 152 nM | 50 µM | 25 µM | MIC [3]: 4 µg/mL (≈ 6.43 µM); MIC [5]: > 32 µg/mL; MIC [6]: 1 µg/mL (≈ 1.61 µM); MIC [7]: > 32 µg/mL; MIC [8]: > 32 µg/mL; MIC [9]: 4 µg/mL (≈ 6.43 µM); MIC [10]: > 32 µg/mL; MIC [11]: > 32 µg/mL; MIC [12]: 4 µg/mL (≈ 6.43 µM); MIC [13]: > 32 µg/mL; MIC [14]: 4 µg/mL (≈ 6.43 µM); MIC [15]: 1 µg/mL (≈ 1.61 µM); MIC [16]: > 32 µg/mL; MIC [17]: > 32 µg/mL; MIC [19]: 8 µg/mL (≈ 12.9 µM)
2 | CO[C@@H]1[C@@H](OC(N)=O)[C@@H](O)[C@H](Oc2ccc3c(O)c(NC(=O)c4ccc(O)c(CC=C(C)C)c4)c(=O)oc3c2C)OC1(C)C [NOVOBIOCIN] | – | – | 6.3 µM | 3.1 µM | MIC [3]: 2 µg/mL (≈ 3.26 µM); MIC [5]: 4 µg/mL (≈ 6.53 µM); MIC [6]: 0.25 µg/mL (≈ 0.408 µM); MIC [7]: > 32 µg/mL; MIC [8]: > 32 µg/mL; MIC [9]: 1 µg/mL (≈ 1.63 µM); MIC [10]: > 32 µg/mL; MIC [11]: > 32 µg/mL; MIC [12]: 2 µg/mL (≈ 3.26 µM); MIC [13]: > 32 µg/mL; MIC [14]: 1 µg/mL (≈ 1.63 µM); MIC [15]: 0.25 µg/mL (≈ 0.408 µM); MIC [16]: > 32 µg/mL; MIC [17]: > 32 µg/mL; MIC [19]: > 32 µg/mL
3 | COc1cc(C(=O)Nc2c(O)c3ccc(O[C@@H]4OC(C)(C)[C@H](OC)[C@@H](O)[C@H]4OC(=O)c4ccc(C)[nH]4)c(Cl)c3oc2=O)ccc1O | 460 nM | 891 nM | 100 µM | inactive | –
4 | COc1cc(C(=O)Nc2c(O)c3ccc(O[C@@H]4OC(C)(C)[C@H](OC)[C@@H](O)[C@H]4O)c(C)c3oc2=O)ccc1O | – | > 10000 nM | inactive | inactive | –
5 | CO[C@@H]1[C@@H](O)[C@@H](OC(=O)c2ccc(C)[nH]2)[C@H](Oc2ccc3c(O)c(NC(=O)c4ccc(SC)cc4)c(=O)oc3c2Cl)OC1(C)C | – | 280 nM | 12.5 µM | inactive | –
6 | CO[C@@H]1[C@@H](O)[C@@H](O)[C@H](Oc2ccc3c(O)c(NC(=O)c4cc(C)c(O)c(C)c4)c(=O)oc3c2C)OC1(C)C | – | > 10000 nM | inactive | inactive | –
7 | CCCc1cc(C(=O)Nc2c(O)c3ccc(O[C@@H]4OC(C)(C)[C@H](OC)[C@@H](O)[C@H]4OC(=O)c4ccc(C)[nH]4)c(C)c3oc2=O)ccc1O | 140 nM | 758 nM | 100 µM | 25 µM | –
8 | CO[C@@H]1[C@@H](OC(=O)c2ccc(C)[nH]2)[C@@H](O)[C@H](Oc2ccc3c(O)c(NC(=O)c4ccccc4)c(=O)oc3c2)OC1(C)C | 50 nM | 219 nM | 50 µM | 50 µM | –
9 | COc1cc(C(=O)Nc2c(O)c3ccc(O[C@@H]4OC(C)(C)[C@H](OC)[C@@H](OC(=O)c5ccc(C)[nH]5)[C@H]4O)cc3oc2=O)ccc1O | 75 nM | 185 nM | 25 µM | 25 µM | –
10 | CO[C@@H]1[C@@H](OC(=O)c2ccc(C)[nH]2)[C@@H](O)[C@H](Oc2ccc3c(O)c(NC(=O)/C=C/c4ccc(O)c(Cl)c4)c(=O)oc3c2Cl)OC1(C)C | 32 nM | 137 nM | 25 µM | 25 µM | –
11 | CO[C@@H]1[C@@H](OC(=O)c2ccc(C)[nH]2)[C@@H](O)[C@H](Oc2ccc3c(O)c(NC(=O)c4ccccc4)c(=O)oc3c2Cl)OC1(C)C | < 5 nM | 72 nM | 3.1 µM | 3.1 µM | –
12 | CO[C@@H]1[C@@H](O)[C@@H](OC(=O)c2ccc(C)[nH]2)[C@H](Oc2ccc3c(O)c(NC(=O)c4cc(C)c(O)c(C)c4)c(=O)oc3c2Cl)OC1(C)C | 320 nM | 376 nM | 100 µM | 100 µM | –
13 | C=CCc1cc(C(=O)Nc2c(O)c3ccc(O[C@@H]4OC(C)(C)[C@H](OC)[C@@H](O)[C@H]4OC(=O)c4ccc(C)[nH]4)c(C)c3oc2=O)ccc1O | 460 nM | 2790 nM | 100 µM | inactive | –
14 | CO[C@@H]1[C@@H](O)[C@@H](O)[C@H](Oc2ccc3c(O)c(NC(=O)c4ccccc4)c(=O)oc3c2C)OC1(C)C | – | > 10000 nM | inactive | inactive | –
15 | CCCc1cc(C(=O)Nc2c(O)c3ccc(O[C@@H]4OC(C)(C)[C@H](OC)[C@@H](O)[C@H]4O)c(C)c3oc2=O)ccc1O | – | > 10000 nM | inactive | 3.1 µM | –
16 | CO[C@@H]1[C@@H](O)[C@@H](OC(=O)c2ccc(C)[nH]2)[C@H](Oc2ccc3c(O)c(NC(=O)c4ccccc4)c(=O)oc3c2Cl)OC1(C)C | 110 nM | 297 nM | 50 µM | > 100 µM | –
17 | CO[C@@H]1[C@@H](OC(=O)c2ccc(C)[nH]2)[C@@H](O)[C@H](Oc2ccc3c(O)c(NC(=O)c4ccc(O)c(CC=C(C)C)c4)c(=O)oc3c2Cl)OC1(C)C [CHLOROBIOCIN] | – | – | < 1 µM | 1.6 µM | MIC [3]: 1 µg/mL (≈ 1.43 µM); MIC [5]: 2 µg/mL (≈ 2.87 µM); MIC [6]: ≤ 0.06 µg/mL; MIC [7]: 16 µg/mL (≈ 23 µM); MIC [8]: 32 µg/mL (≈ 45.9 µM); MIC [9]: ≤ 0.06 µg/mL; MIC [10]: 16 µg/mL (≈ 23 µM); MIC [11]: 8 µg/mL (≈ 11.5 µM); MIC [12]: 1 µg/mL (≈ 1.43 µM); MIC [13]: 4 µg/mL (≈ 5.74 µM); MIC [14]: 0.25 µg/mL (≈ 0.359 µM); MIC [15]: ≤ 0.06 µg/mL; MIC [16]: > 32 µg/mL; MIC [17]: > 32 µg/mL; MIC [19]: 4 µg/mL (≈ 5.74 µM)
18 | CO[C@@H]1[C@@H](O)[C@@H](OC(=O)c2ccc(C)[nH]2)[C@H](Oc2ccc3c(O)c(NC(=O)c4ccc(N)c(C)c4)c(=O)oc3c2C)OC1(C)C | 190 nM | 784 nM | 100 µM | > 100 µM | –
19 | CO[C@@H]1[C@@H](O)[C@@H](OC(=O)c2ccc(C)[nH]2)[C@H](Oc2ccc3c(O)c(NC(=O)/C=C/c4ccccc4)c(=O)oc3c2Cl)OC1(C)C | 1200 nM | 598 nM | inactive | > 100 µM | –
20 | CO[C@@H]1[C@@H](OC(=O)c2ccc(C)[nH]2)[C@@H](O)[C@H](Oc2ccc3c(O)c(NC(=O)c4ccccc4)c(=O)oc3c2C)OC1(C)C | – | 131 nM | 6.3 µM | 6.3 µM | –
21 | CO[C@@H]1[C@@H](O)[C@@H](O)[C@H](Oc2ccc3c(O)c(NC(=O)/C=C/c4ccccc4)c(=O)oc3c2C)OC1(C)C | – | > 10000 nM | inactive | inactive | –
22 | CO[C@@H]1[C@@H](OC(=O)c2ccc(C)[nH]2)[C@@H](O)[C@H](Oc2ccc3c(O)c(NC(=O)/C=C/c4ccc(O)c(Cl)c4)c(=O)oc3c2)OC1(C)C | 280 nM | 276 nM | 50 µM | 50 µM | –
23 | CO[C@@H]1[C@@H](OC(=O)c2ccc(C)[nH]2)[C@@H](O)[C@H](Oc2ccc3c(O)c(NC(=O)/C=C/c4ccccc4)c(=O)oc3c2C)OC1(C)C | – | 106 nM | 50 µM | inactive | –
